This is an account of results in ChEMBL document CHEMBL2346591, “Oxadiazole-isopropylamides as potent and noncovalent proteasome inhibitors” (J Med Chem, 2013).

Experiment [1] in a line: Inhibition of chymotrypsin-like activity of rabbit 20s proteasome beta5 subunit using Suc-Leu-Leu-Val-Tyr-AMC as substrate after 1 hr by fluorescence assay. Further details: species or system Oryctolagus cuniculus.
The species named for experiment [2] is Oryctolagus cuniculus. The experiment is described as follows: Inhibition of chymotrypsin-like activity of rabbit 20s proteasome beta5 subunit using Suc-Leu-Leu-Val-Tyr-AMC as substrate at 10 uM after 1 hr by fluorescence assay. The essentials:
(§1)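 Purified rabbit 20S proteasome at 1 nM, with or without compound, incubated 1 h at 37 °C in 50 mM Tris-HCl pH 7.6 with fluorogenic AMC peptide: 20 µM […] (CT-L), Bz-Val-Gly-Arg-AMC (T-L) or Z-Leu-Leu-Glu-AMC (PGPH-L).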

The species named for experiment [3] is Oryctolagus cuniculus. Put plainly: Reversible inhibition of chymotrypsin-like activity of rabbit 20s proteasome beta5 subunit assessed as residual activity at 10 uM after 2 hrs by dialysis method relative to control.
Experiment [4] in a line: Inhibition of trypsin-like activity of rabbit 20s proteasome beta2 subunit using Bz-Val-Gly-Arg-AMC as substrate after 1 hr by fluorescence assay. Further details: species or system Oryctolagus cuniculus. In short, it runs like this:
as §1

A further experiment concerns MDA-MB-468. The experiment is described as follows: Cytotoxicity against human MDA-MB-468 cells assessed as decrease in cell survival after 120 hrs by MTT assay. Format: functional, cell-based. In short, it runs like this: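 MDA-MB-468 cells (DMEM, 10% FBS, penicillin/streptomycin, 37 °C, 5% CO2) attached overnight, then exposed 120 h to varying inhibitor concentrations; medium replaced with complete medium containing 1 mg/ml MTT for 3 h at 37 °C, DMSO solubilisation, absorbance at 540 nm. IC50 from a four-parameter curve fit of % inhibition versus concentration.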

Experiment [5] is described as follows: Inhibition of postglutamyl-peptide-hydrolysis-like activity of rabbit 20s proteasome beta1 subunit using benzyloxycarbonyl Z-Leu-Leu-Glu-AMC as substrate after 1 hr by fluorescence assay. Further details: species or system Oryctolagus cuniculus. The essentials:
as §1

The target in experiment [6] is T1, Proteasome Macropain subunit MB1 (Homo sapiens, UniProt P28074).
T1 sequence (P28074 whole entry): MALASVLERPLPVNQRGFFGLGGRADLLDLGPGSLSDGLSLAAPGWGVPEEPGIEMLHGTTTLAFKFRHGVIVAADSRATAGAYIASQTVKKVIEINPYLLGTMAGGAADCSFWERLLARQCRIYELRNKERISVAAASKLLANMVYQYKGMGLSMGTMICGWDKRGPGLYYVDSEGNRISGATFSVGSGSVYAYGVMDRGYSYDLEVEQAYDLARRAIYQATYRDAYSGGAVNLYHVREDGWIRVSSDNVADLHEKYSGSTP
Put plainly: (§2) Inhibition of chymotrypsin-like activity of proteasome beta5 subunit in human MDA-MB-468 cells using Suc-Leu-Leu-Val-Tyr-AMC as substrate after 2 hrs by fluorescence assay. The class given is cell-based.

The target of experiment [7] is T2, Proteasome Macropain subunit MB1 (Homo sapiens) (UniProt P28074).
T2 sequence (whole entry): T1 sequence (P28074 whole entry)
Described as §2. Format: cell-based.

The species entered for experiment [8] is Oryctolagus cuniculus. Put plainly: Reversible inhibition of chymotrypsin-like activity of rabbit 20s proteasome beta5 subunit assessed as residual activity at 10 uM after 20 mins by dialysis method relative to control.
The species named for experiment [9] is Oryctolagus cuniculus. The experiment is described as follows: Covalent binding affinity to rabbit 20s proteasome beta5 subunit assessed as modification of TTTLAFK peptide after 30 mins by LC-MS/MS analysis. In short, it runs like this: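 Purified rabbit 20S proteasome (1 nM) incubated with inhibitor in 50 mM Tris-HCl pH 7.6 for 30 min at room temperature; acetonitrile added, then trypsin (enzyme:substrate 1:50) digestion for 4 h at 37 °C; peptides concentrated, C18 tip-extracted, then LC/MS-MS checking the N-terminal Thr-1 TTTLAFK peptide for modification versus vehicle (DMSO).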

Experiment [10] is filed under the species Oryctolagus cuniculus. The experiment is described as follows: Reversible inhibition of chymotrypsin-like activity of rabbit 20s proteasome beta5 subunit at 2.5 uM after 18 hrs by dialysis method.

SMILES strings stand for the structures. Active and inactive are the calls of the source. The rule behind the calls is not given here.

In experiment [1], `Cc1ccc(OCC(=O)N(Cc2nc(-c3ccncc3)no2)C(C)C)cc1` registered an IC50 of 0.37 µM. `CCN(Cc1nc(-c2ccc(C)cc2)no1)C(=O)COc1ccc(C)cc1` returned an IC50 in experiment [1] of 6.04 µM. In experiment [1], `CC(C)N(Cc1nc(-c2cccnc2)no1)C(=O)COc1ccc(C(C)(C)C)cc1` showed an IC50 of 46.5 µM. On to `Cc1ccc(OCC(=O)N(Cc2nc(-c3ccc(C)cc3)no2)CC(C)C)cc1`, for which, in [1], the IC50 was 2.37 µM. In the case of `CC(C)N(Cc1nc(-c2ccccc2)no1)C(=O)COc1ccc(Cl)cc1`, the IC50 in [1] turned out to be 0.51 µM. On to `CC(C)N(Cc1nc(-c2ccccc2)no1)C(=O)COc1ccc(F)cc1`, for which the IC50 in experiment [1] was determined as 10.1 µM. The same measure, in the same setting: in the case of `CC(C)N(Cc1nc(-c2ccc(Cl)cc2)no1)C(=O)COc1ccc(Cl)cc1` it was 1.07 µM.

In turn, `CC(C)N(Cc1nc(-c2ccccc2)no1)C(=O)CCc1ccc(C(F)(F)F)cc1` came in with a concentration for half-maximal inhibition (IC50) in experiment [1] of 53.5 µM. On to `Cc1ccc(OCC(=O)N(Cc2nc(-c3ccc(Cl)cc3)no2)C(C)C)cc1`, for which half-maximal inhibition in experiment [1] (IC50) required 0.45 µM. As for `Cc1ccc(OCC(=O)N(Cc2nc(-c3ccccc3)no2)C(C)C)cc1`, half-maximal inhibition in [1] (IC50) required 0.31 µM. The molecule `Cc1ccc(OCC(=O)N(Cc2nc(-c3cccnc3)no2)C(C)C)cc1` came in with an IC50 in experiment [1] of 0.22 µM. Consider `CCCCCc1ccc(OCC(=O)N(Cc2nc(-c3cccnc3)no2)C(C)C)cc1`, for which, in [1], the midpoint of inhibition, the IC50, lay at 0.12 µM. Take `Cc1cccc(OCC(=O)N(Cc2nc(-c3ccccc3)no2)C(C)C)c1`: the inhibition result in the experiment listed under Oryctolagus cuniculus [2] is “inactive”. As for `Cc1ccc(OCC(=O)N(Cc2nc(-c3ccc(C)cc3)no2)C(C)C)cc1`, the Activity in the experiment listed under Oryctolagus cuniculus [3] was 100%; in the experiment filed under Oryctolagus cuniculus [8], over 70%. For the same molecule, the IC50 in experiment [4] is over 100 µM; in experiment [5] it was over 100 µM; in [6], 3.5 µM; in [1] it was 0.6 µM. Also, the outcome in the experiment with MDA-MB-468 was Active. The inhibition result in experiment [7] was “Dose-dependent effect”. In addition, in the experiment filed under Oryctolagus cuniculus [9], the outcome was inactive.

In turn, `CC(C)N(Cc1nc(-c2cccnc2)no1)C(=O)COc1ccc(F)cc1` came in with an IC50 in [1] of 1.93 µM. `CC(C)N(Cc1nc(-c2ccc(Cl)cc2)no1)C(=O)COc1ccc(C(F)(F)F)cc1` showed an IC50 in experiment [1] of 0.94 µM. In [1], `Cc1ccc(-c2noc(CN(C(=O)COc3ccc(Cl)cc3)C(C)C)n2)cc1` yielded an IC50 of 1.12 µM. `Cc1ccc(OCC(=O)N(Cc2nc(-c3ccccc3)no2)C(C)C)cn1`: the IC50 in experiment [1] amounted to 4 µM.

`Cc1ccc(-c2noc(CN(C(=O)COc3ccccc3)C(C)C)n2)cc1`: 8.5 µM corresponded to half-maximal inhibition in [1] (IC50). `CC(C)N(Cc1nc(-c2ccccc2)no1)C(=O)COc1ccc(C(=O)OC(C)(C)C)cc1`: the inhibition result in the experiment listed under Oryctolagus cuniculus [2] was “inactive”. For `CC(C)N(Cc1nc(-c2ccc(C(F)(F)F)cc2)no1)C(=O)COc1ccc(C(F)(F)F)cc1`, inhibition in experiment [1] was half-maximal at 2.53 µM (IC50). Take `Cc1ccc(OCC(=O)N(CCc2nc(-c3ccccc3)no2)C(C)C)cc1`: the inhibition entry in the experiment filed under Oryctolagus cuniculus [2] was “inactive”. In experiment [1], `CC(C)N(Cc1nc(-c2ccccc2)no1)C(=O)COc1ccc(O)cc1` had an IC50 of 10.1 µM. In experiment [1], `CCCCCCc1ccc(OCC(=O)N(Cc2nc(-c3cccnc3)no2)C(C)C)cc1` gave an IC50 of 0.43 µM. On to `CCCc1ccc(OCC(=O)N(Cc2nc(-c3cccnc3)no2)C(C)C)cc1`, for which the IC50 in [4] is over 100 µM; in experiment [5], over 100 µM; in experiment [1], 0.027 µM. Besides, in the experiment with MDA-MB-468, the result was Active. Turning to `Cc1ccc(OCC(=O)NCc2nc(-c3ccc(C)cc3)no2)cc1`, the inhibition entry in the experiment listed under Oryctolagus cuniculus [2] was “inactive”. `CC(C)c1ccc(OCC(=O)N(Cc2nc(-c3cccnc3)no2)C(C)C)cc1` had an IC50 in experiment [1] of 0.44 µM.

Turning to `CCc1ccc(OCC(=O)N(Cc2nc(-c3ccccc3)no2)C(C)C)cc1`, half-maximal inhibition in experiment [1] (IC50) required 0.26 µM. `CC(C)N(Cc1nc(-c2cccnc2)no1)C(=O)COc1ccc(O)cc1` registered an IC50 in experiment [1] of 0.98 µM. With `Cc1ccc(OCC(=O)N(Cc2nc(-c3ccc(C)cc3)no2)C2CC2)cc1`, in the experiment listed under Oryctolagus cuniculus [2], the inhibition result is “inactive”.

In experiment [1], `CC(C)N(Cc1nc(-c2ccccc2)no1)C(=O)COc1ccc(C(F)(F)F)cc1` yielded an IC50 of 0.43 µM.

Molecule `CCCc1ccc(OCC(=O)N(Cc2nc(-c3cnccn3)no2)C(C)C)cc1` returned a half-inhibitory concentration (IC50) in experiment [1] of 0.105 µM. Still for that read-out and setting: in the case of `Cc1ccc(OCC(=O)N(Cc2nc(-c3ccc(C(F)(F)F)cc3)no2)C(C)C)cc1` it was 0.97 µM; in that of `Cc1ccc(OCC(=O)N(Cc2nc(-c3ccccn3)no2)C(C)C)cc1`, 3.75 µM. On the same count and under the same terms, in the case of `CCCc1ccc(OCC(=O)N(Cc2nc(-c3ccc(C)cc3)no2)C(C)C)cc1` it was 0.273 µM. Turning to `CC(C)N(Cc1nc(-c2ccccc2)no1)C(=O)COc1ccc(C(=O)O)cc1`, the inhibition entry in the experiment filed under Oryctolagus cuniculus [2] was “inactive”. With `Cc1ccc(OCC(=O)N(C)Cc2nc(-c3ccc(C)cc3)no2)cc1`, in experiment [1], the IC50 was 29.9 µM.

Take `Cc1ccccc1OCC(=O)N(Cc1nc(-c2ccccc2)no1)C(C)C`: in the experiment listed under Oryctolagus cuniculus [2], the inhibition result was “inactive”. In the case of `CC(C)N(Cc1nc(-c2ccc(C(F)(F)F)cc2)no1)C(=O)COc1ccccc1`, the IC50 in [1] is 11.2 µM. For the molecule `CC(C)N(Cc1nc(-c2ccccc2)no1)C(=O)COc1ccc2cc(Br)ccc2c1`, in the experiment filed under Oryctolagus cuniculus [2], the inhibition result was “inactive”. Take `CC(C)N(Cc1nc(-c2cccnc2)no1)C(=O)COc1ccc(Cl)cc1`: in [1], the half-inhibitory concentration (IC50) worked out at 0.14 µM. Take `Cc1ccc(OCC(=O)N(Cc2nc(-c3ccc(C)cc3)no2)C(C)(C)C)cc1`: in the experiment filed under Oryctolagus cuniculus [2], the inhibition entry is “inactive”.

`CCCCc1ccc(OCC(=O)N(Cc2nc(-c3cccnc3)no2)C(C)C)cc1` came in with an IC50 in experiment [1] of 0.039 µM. On to `CC(C)N(Cc1nc(-c2ccccc2)no1)C(=O)COc1ccc(-c2ccccc2)cc1`, for which, in the experiment listed under Oryctolagus cuniculus [2], the inhibition result is “inactive”. Turning to `CC(C)N(Cc1nc(-c2ccc(C(F)(F)F)cc2)no1)C(=O)COc1ccc(Cl)cc1`, half-maximal inhibition in [1] (IC50) required 1.41 µM. On to `CC(C)N(Cc1nc(-c2ccccc2)no1)C(=O)COc1ccccc1`, for which, in [1], the IC50 worked out at 6.2 µM. For the molecule `CCCCc1ccc(OCC(=O)N(Cc2nc(-c3cnccn3)no2)C(C)C)cc1`, in experiment [1], the concentration for half-maximal inhibition (IC50) amounted to 0.107 µM. Same read-out and setting: the same measure for `CC(C)N(Cc1nc(-c2cccnc2)no1)C(=O)COc1ccccc1`: 2.71 µM. The molecule `Cc1ccc(NCC(=O)N(Cc2nc(-c3ccccc3)no2)C(C)C)cc1` showed an IC50 in experiment [1] of 5.67 µM.

For the molecule `CC(C)N(Cc1nc(-c2cccnc2)no1)C(=O)COc1ccc(C2CCCCC2)cc1`, the IC50 in [1] is 1.36 µM. As for `Cc1ccc(CNC(=O)N(Cc2nc(-c3ccccc3)no2)C(C)C)cc1`, the inhibition entry in the experiment filed under Oryctolagus cuniculus [2] was “inactive”. Turning to `CC(C)Cc1ccc(OCC(=O)N(Cc2nc(-c3cccnc3)no2)C(C)C)cc1`, the IC50 in experiment [1] is 0.14 µM. In experiment [1], `CC(C)N(Cc1nc(-c2cccnc2)no1)C(=O)c1cc2ccccc2o1` came in with an IC50 of 0.379 µM. Still for that read-out and setting: the same measure for `Cc1ccc(-c2noc(CN(C(=O)COc3ccc(C(F)(F)F)cc3)C(C)C)n2)cc1`: 1.08 µM; for `CCc1ccc(OCC(=O)N(Cc2nc(-c3cccnc3)no2)C(C)C)cc1`: 0.099 µM; for `CCCc1ccc(OCC(=O)N(Cc2nc(-c3ncccn3)no2)C(C)C)cc1`: 1.27 µM. Turning to `CC(=O)N[C@@H](CSC(=O)[C@]1([C@@H](O)C(C)C)NC(=O)[C@H](C)[C@@H]1O)C(=O)O`, in the experiment filed under Oryctolagus cuniculus [10], the inhibition result was “inactive”. Also, the outcome in the experiment listed under Oryctolagus cuniculus [9] was Active.

Usually IC50 stands for the concentration that inhibits the measured activity by half.
